In brackets after ≈: the same amount, converted by molar mass. Activity calls are given as the source filed them. The rule behind the calls is not given here.
Experiments:
DNA [1] = assay: Binding affinity to Klebsiella pneumoniae DNA assessed as increase in absorption peak of DNA by UV-Vis spectroscopy; type: nucleic-acid assay
How it was run: (§1)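 DNA isolated from K. pneumoniae held at fixed concentration while test compound is added in stepwise, proportional increments; UV-vis absorption spectra recorded, following the 260 nm DNA band.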

Candida albicans [2] = assay: Antifungal activity against Candida albicans assessed as inhibition of fungal growth after 24 hrs by CLSI protocol based two fold serial dilution method; type: functional
How it was run: (§2)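 Two-fold serial broth dilution in 96-well plates following CLSI; MIC (mM) taken as the lowest concentration giving complete growth inhibition; MIC values from three independent experiments.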

Candida tropicalis = assay: Antifungal activity against Candida tropicalis assessed as inhibition of fungal growth after 24 hrs by CLSI protocol based two fold serial dilution method; type: functional; how it was run: as §2
Enterococcus faecalis = assay: Antibacterial activity against Enterococcus faecalis assessed as inhibition of bacterial growth after 24 hrs by CLSI protocol based two fold serial dilution method; type: functional; how it was run: as §2
Staphylococcus aureus [3] = assay: Antibacterial activity against Staphylococcus aureus assessed as bacterial growth inhibition in presence of cefathiamidine by CLSI protocol based two fold serial dilution method; type: functional; how it was run: as §2
DNA [4] = assay: Competitive binding affinity to Klebsiella pneumoniae DNA assessed as increase in DNA intercalation by measuring increase in absorbance at around 260 nm by UV spectroscopy; type: nucleic-acid assay
How it was run: (§3)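 Competitive binding with neutral red as spectral probe on K. pneumoniae DNA, monitored by UV-vis absorption spectroscopy.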

Candida parapsilosis = assay: Antifungal activity against Candida parapsilosis ATCC 22019 assessed as inhibition of fungal growth after 24 hrs by CLSI protocol based two fold serial dilution method; type: functional; conditions: Lodderomyces parapsilosis; how it was run: as §2
Staphylococcus aureus [5] = assay: Synergistic antibacterial activity against methicillin-resistant Staphylococcus aureus assessed as fractional inhibitory concentration index in presence of cefathiamidine by CLSI protocol based two fold serial dilution method; type: functional
How it was run: (§4)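 Checkerboard-type pairing, with each agent tested alone and combined by CLSI two-fold serial dilution. MICs are from three independent experiments. FIC index = (MIC of A combined/MIC of A alone) + (MIC of B combined/MIC of B alone). An index ≤1 is read as synergistic and 1–2 as additive.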

Staphylococcus aureus [6] = assay: Antibacterial activity against Staphylococcus aureus ATCC 29213 assessed as inhibition of bacterial growth after 24 hrs by CLSI protocol based two fold serial dilution method; type: functional
Staphylococcus aureus [7] = assay: Antibacterial activity against methicillin-resistant Staphylococcus aureus N315 assessed as inhibition of bacterial growth after 24 hrs by CLSI protocol based two fold serial dilution method; type: functional
Klebsiella pneumoniae [8] = assay: Bactericidal activity against Klebsiella pneumoniae assessed as log reduction in viable bacteria at 4 times MIC incubated for 1 hr followed by plating on agar plate and measured after 24 hrs by time kill assay; type: functional
How it was run: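 Time-kill kinetics for K. pneumoniae at 4 × MIC.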

Klebsiella pneumoniae [9] = assay: Synergistic antibacterial activity against Klebsiella pneumoniae assessed as fractional inhibitory concentration index in presence of cefathiamidine by CLSI protocol based two fold serial dilution method; type: functional
Pseudomonas aeruginosa [10] = assay: Antibacterial activity against Pseudomonas aeruginosa assessed as inhibition of bacterial growth after 24 hrs by CLSI protocol based two fold serial dilution method; type: functional; how it was run: as §2
Klebsiella pneumoniae [11] = assay: Potentiation of cefathiamidine-induced antibacterial activity against Klebsiella pneumoniae assessed as fold reduction in cefathiamidine MIC by CLSI protocol based two fold serial dilution method; type: functional
Klebsiella pneumoniae [12] = assay: Antibacterial activity against Klebsiella pneumoniae measured every 24 hrs after 10 passages by serial dilution method; type: functional, organism-based
Escherichia coli [13] = assay: Antibacterial activity against Escherichia coli assessed as bacterial growth inhibition in presence of cefathiamidine by CLSI protocol based two fold serial dilution method; type: functional; how it was run: as §2
DNA [14] = assay: Competitive binding affinity to Klebsiella pneumoniae DNA assessed as increase in DNA-NR probe absorption intensity at wavelength of 460 nm by UV spectroscopy; type: nucleic-acid assay; how it was run: as §3
Aspergillus fumigatus = assay: Antifungal activity against Aspergillus fumigatus assessed as inhibition of fungal growth after 24 hrs by CLSI protocol based two fold serial dilution method; type: functional; how it was run: as §2
Saccharomyces cerevisiae = assay: Inhibition of Saccharomyces cerevisiae CGMCC 2.145 chitin synthase at 300 ug/ml using GlcNAc and UDP-GlcNAc as substrate incubated for 60 mins by microplate reader analysis relative to control; conditions: dose 300.0 µg/ml
How it was run: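 Chitin synthase inhibition ratio measured at 300 µg/mL test compound, relative to untreated control.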

DNA [15] = assay: Binding affinity to Klebsiella pneumoniae DNA assessed as red shift in absorption spectra by UV-Vis spectroscopy; type: nucleic-acid assay; how it was run: as §1
Pseudomonas aeruginosa [16] = assay: Antibacterial activity against Pseudomonas aeruginosa ATCC 27853 assessed as inhibition of bacterial growth after 24 hrs by CLSI protocol based two fold serial dilution method; type: functional; how it was run: as §2
DNA [17] = assay: Binding affinity to Klebsiella pneumoniae DNA assessed as intercalating activity by measuring intrinsic binding constant by UV-Vis spectroscopy; type: nucleic-acid assay; how it was run: as §1
DNA [18] = assay: Binding affinity to Klebsiella pneumoniae DNA assessed as cleavage of DNA at 50 uM and pH 7.4 and 37 °C incubated for 6 hrs by gel electrophoresis analysis
[19] = Cytotoxicity against mouse RAW264.7 cells assessed as cell viability at 128 ug/ml after 72 hrs by MTT assay relative to control; type: cell-based; conditions: at 128 µg/mL, read-out: Activity
How it was run: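 RAW 264.7 mouse macrophage cells exposed to test compound; viability by colorimetric MTT proliferation assay; standard deviation from three independent experiments.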

Klebsiella pneumoniae [20] = assay: Induction of membrane permeabilization in Klebsiella pneumoniae at 12 times MIC measured after 1 hr by propidium iodide staining based fluorescence assay; type: functional, organism-based
Staphylococcus aureus [21] = assay: Antibacterial activity against Staphylococcus aureus assessed as inhibition of bacterial growth after 24 hrs by CLSI protocol based two fold serial dilution method; type: functional; how it was run: as §2
Acinetobacter baumannii = assay: Antibacterial activity against Acinetobacter baumannii assessed as inhibition of bacterial growth after 24 hrs by CLSI protocol based two fold serial dilution method; type: functional; how it was run: as §2
DNA [22] = assay: Competitive binding affinity to Klebsiella pneumoniae DNA assessed as intercalating activity by measuring decrease in DNA-NR probe absorption spectra at wavelength of 530 nm by UV spectroscopy; type: nucleic-acid assay; how it was run: as §3
[23] = Inhibition of Saccharomyces cerevisiae CGMCC 2.145 chitin synthase using GlcNAc and UDP-GlcNAc as substrate incubated for 60 mins by microplate reader analysis
How it was run: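 Chitin synthase IC50 determined from concentration–inhibition curves.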

Klebsiella pneumoniae [24] = assay: Antibacterial activity against Klebsiella pneumoniae assessed as inhibition of bacterial growth after 24 hrs by CLSI protocol based two fold serial dilution method; type: functional; how it was run: as §2
DNA gyrase = DNA gyrase (Escherichia coli, UniProt P0AES4+P0AES6); assay: Inhibition of Escherichia coli DNA gyrase holoenzyme assessed as reduction in pBR322 DNA supercoiling using pBR322 plasmid DNA as substrate incubated for 90 mins in presence of ATP by ethidium bromide staining based agarose gel electrophoresis analysis; type: protein-complex assay
Staphylococcus aureus [25] = assay: Additive antibacterial activity against Staphylococcus aureus assessed as fractional inhibitory concentration index in presence of cefathiamidine by CLSI protocol based two fold serial dilution method; type: functional
Klebsiella pneumoniae [26] = assay: Antibacterial activity against Klebsiella pneumoniae assessed as bacterial growth inhibition in presence of cefathiamidine by CLSI protocol based two fold serial dilution method; type: functional; how it was run: as §2
Escherichia coli [27] = assay: Antibacterial activity against Escherichia coli ATCC 25922 assessed as inhibition of bacterial growth after 24 hrs by CLSI protocol based two fold serial dilution method; type: functional; how it was run: as §2
Escherichia coli [28] = assay: Antibacterial activity against Escherichia coli assessed as inhibition of bacterial growth after 24 hrs by CLSI protocol based two fold serial dilution method; type: functional; how it was run: as §2
Escherichia coli [29] = assay: Synergistic antibacterial activity against Escherichia coli assessed as fractional inhibitory concentration index in presence of cefathiamidine by CLSI protocol based two fold serial dilution method; type: functional
DNA [30] = assay: Binding affinity to Klebsiella pneumoniae DNA assessed as hyperchromic shift by UV-Vis spectroscopy; type: nucleic-acid assay; how it was run: as §1
Candida albicans [31] = assay: Antifungal activity against Candida albicans ATCC 90023 assessed as inhibition of fungal growth after 24 hrs by CLSI protocol based two fold serial dilution method; type: functional; how it was run: as §2
Staphylococcus aureus [32] = assay: Antibacterial activity against Staphylococcus aureus ATCC 25923 assessed as inhibition of bacterial growth after 24 hrs by CLSI protocol based two fold serial dilution method; type: functional; how it was run: as §2
Staphylococcus aureus [33] = assay: Antibacterial activity against methicillin-resistant Staphylococcus aureus assessed as bacterial growth inhibition in presence of cefathiamidine by CLSI protocol based two fold serial dilution method; type: functional; how it was run: as §4

## CCn1cc(-c2csc(N)n2)c(=O)c2cc(F)c(N3CCN(CC#N)CC3)cc21
DNA [1]
  Activity: Active
Candida albicans [2]
  MIC: 10 µM (≈ 4.12 µg/mL)
Candida tropicalis
  MIC: 39 µM (≈ 16.1 µg/mL)
Enterococcus faecalis
  MIC: 19 µM (≈ 7.84 µg/mL)
Staphylococcus aureus [3]
  MIC: 10 µM
DNA [4]
  Activity: Active
Candida parapsilosis
  MIC: 19 µM (≈ 7.84 µg/mL)
Staphylococcus aureus [5]
  fractional inhibitory concentration index (FICI): 0.61
Staphylococcus aureus [6]
  MIC: 10 µM (≈ 4.12 µg/mL)
Staphylococcus aureus [7]
  MIC: 19 µM (≈ 7.84 µg/mL)
Klebsiella pneumoniae [8]
  Activity: >2.5 log10CFU/ml
Klebsiella pneumoniae [9]
  fractional inhibitory concentration index (FICI): 0.7
Pseudomonas aeruginosa [10]
  MIC: 19 µM (≈ 7.84 µg/mL)
Klebsiella pneumoniae [11]
  fold change (FC): 2
Klebsiella pneumoniae [12]
  Activity: Active
Escherichia coli [13]
  MIC: 10 µM
DNA [14]
  Activity: Active
Aspergillus fumigatus
  MIC: 19 µM (≈ 7.84 µg/mL)
Saccharomyces cerevisiae
  inhibition: 64.6%
DNA [15]
  Activity: Active
Pseudomonas aeruginosa [16]
  MIC: 19 µM (≈ 7.84 µg/mL)
DNA [17]
  K: 1.43 10^4L/mol
DNA [18]
  Activity: inactive
[19]
  viability at 72 h, 128 ug/ml: 80.2%
Klebsiella pneumoniae [20]
  Activity: Active
Staphylococcus aureus [21]
  MIC: 10 µM (≈ 4.12 µg/mL)
Acinetobacter baumannii
  MIC: 19 µM (≈ 7.84 µg/mL)
DNA [22]
  Activity: Active
[23]
  IC50: 180 µM
Klebsiella pneumoniae [24]
  MIC: 5 µM (≈ 2.06 µg/mL)
DNA gyrase
  IC50: 16.7 µM
Staphylococcus aureus [25]
  fractional inhibitory concentration index (FICI): 1.12
Klebsiella pneumoniae [26]
  MIC: 1 µM
Escherichia coli [27]
  MIC: 10 µM (≈ 4.12 µg/mL)
Escherichia coli [28]
  MIC: 39 µM (≈ 16.1 µg/mL)
Escherichia coli [29]
  fractional inhibitory concentration index (FICI): 0.73
DNA [30]
  Activity: Active
Candida albicans [31]
  MIC: 10 µM (≈ 4.12 µg/mL)
Staphylococcus aureus [32]
  MIC: 10 µM (≈ 4.12 µg/mL)
Staphylococcus aureus [33]
  MIC: 2 µM

Source: ChEMBL document CHEMBL4665627 (Eur J Med Chem, 2019)
